# Reference: ChEMBL document CHEMBL1123083, “Synthesis and antiherpetic activity of (S)-, (R)-, and (+/-)-9-[(2,3-dihydroxy-1-propoxy)methyl]guanine, linear isomers of 2'-nor-2'-deoxyguanosine” (J Med Chem, 1985)
# Activity calls are given as the source filed them. No cut-off for these calls is given here.
# Assays:
# Human alphaherpesvirus 1 [1] = experiment: Efficacy was evaluated against Oraficial HSV-1 infection in mice with lesions administered orally at a dose 50 mg/kg per day; Total mice tested 10; type: organism-based; set-up: route oral; details: mouse, in vivo, po
# Method in brief: (§1)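 HSV-1 strain S inoculated in the orofacial area of mice as previously described. Half-daily doses given by gavage 8 h apart, starting 3 h after infection, for 7 days. On day 7 after infection, mice with lesions per group and average lesion score were recorded (95% confidence interval). Significance was judged against placebo-treated infected mice (p < 0.05).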
# Human alphaherpesvirus 1 [2] = experiment: Efficacy was evaluated against Systemic HSV-1 infection in mice at a daily dose of 12.5 mg/kg administered orally.; type: ADME, organism-based; set-up: dose 12.5 mg/kg; details: mouse, in vivo, po
# Method in brief: (§2)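 Mixed-sex ICR/Ha mice (10–20 g) were infected intraperitoneally with 50–100 LD50 of HSV-1 Schooler. Oral dosing of 0.1 mL twice daily for 7 days began immediately after infection. Groups were of about 10 mice. Deaths were recorded daily for 15 days, giving survivors/total and mean survival time with 95% CI. Significance was judged against placebo-treated infected mice using transformed survival times.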
# Human betaherpesvirus 5 [3] = experiment: In vitro anti viral activity tested against HCMV(AD169) virus on MRC-5 cell monolayers; 20-25; type: functional; details: Human betaherpesvirus 5, MRC5; read-out: ED50 (the source's name)
# Method in brief: (§3)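 MRC-5 monolayers were infected with HCMV AD169 for 1 h at 37 °C. Compound diluted in maintenance medium was then added and incubation continued for 7 days at 37 °C. Monolayers were stained and plaques counted. ED50 is the concentration reducing plaque number by 50%.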
# Human alphaherpesvirus 1 [4] = experiment: Efficacy was evaluated against Oraficial HSV-1 infection in mice with lesions administered orally at dose 3.1 mg/kg per day; Total mice tested 10; type: ADME, organism-based; set-up: route oral; details: mouse, in vivo, po; method in brief: as §1
# Human alphaherpesvirus 1 [5] = experiment: Efficacy was evaluated against Systemic HSV-1 infection in mice at a daily dose of 3.1 mg/kg administered orally.; type: ADME, organism-based; set-up: dose 3.1 mg/kg; details: mouse, in vivo, po; method in brief: as §2
# Human alphaherpesvirus 1 [6] = experiment: Efficacy was evaluated against Oraficial HSV-1 infection in mice with lesions administered orally at a dose 12.5 mg/kg per day.; type: ADME, organism-based; set-up: route oral; details: mouse, in vivo, po; method in brief: as §1
# Human alphaherpesvirus 1 [7] = experiment: Efficacy was evaluated against Oraficial HSV-1 infection in mice with lesions administered orally at a dose 12.5 mg/kg per day; Total mice tested 10; type: organism-based; set-up: route oral; details: mouse, in vivo, po; method in brief: as §1
# Human alphaherpesvirus 1 [8] = experiment: Efficacy was evaluated against Oraficial HSV-1 infection in mice with lesions administered orally at a dose 3.1 mg/kg per day.; type: ADME, organism-based; set-up: route oral; details: mouse, in vivo, po; method in brief: as §1
# Human alphaherpesvirus 1 [9] = experiment: In vitro anti viral activity tested against HSV-1(Schooler) virus on Rabbit kidney cell cultures; 1-3; type: functional; details: Human alphaherpesvirus 1, kidney; read-out: ED50 (the source's name)
# Method in brief: (§4)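 Confluent primary rabbit kidney monolayers were preincubated with serial drug dilutions in EMEM with 2% fetal calf serum and neomycin. They were then challenged with about 10 TCID50 of HSV-1 Schooler and incubated at 37 °C. Cytopathology was scored on day 5.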
# [10] = system: DNA polymerase (Homo sapiens); experiment: Evaluated for DNA polymerase inhibition activity against HeLa cells.
# Human alphaherpesvirus 2 [11] = experiment: In vitro anti viral activity tested against HSV-2(Curtis) virus on Rabbit kidney cell cultures; 1-3; type: functional; details: Human alphaherpesvirus 2, kidney; read-out: ED50 (the source's name)
# Method in brief: as §4, with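 “Schooler or HSV-2 Curtis” for “Schooler”, “5. ED50 is the concentration preventing cytopathology in half of the infected cultures.” for “5.”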
# Human alphaherpesvirus 1 [12] = experiment: Efficacy was evaluated against Systemic HSV-1 infection in mice at a daily dose of 12.5 mg/kg administered orally; Total mice tested 10; type: ADME, organism-based; set-up: dose 12.5 mg/kg; details: mouse, in vivo, po; method in brief: as §2
# Human alphaherpesvirus 1 [13] = experiment: Efficacy was evaluated against Oraficial HSV-1 infection in mice with lesions administered orally at a dose 50 mg/kg per day.; type: ADME, organism-based; set-up: route oral; details: mouse, in vivo, po; method in brief: as §1
# Human alphaherpesvirus 1 [14] = experiment: Evaluated for DNA polymerase inhibition activity against herpes simplex virus-1 (HSV-1); type: functional
# Method in brief: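 Step II mixture supplied the phosphorylated test material. Step I: compound with HSV-1 thymidine kinase, 4 h, 37 °C. Step II: then HSV-1-infected HeLa crude extract plus GMP kinase, overnight, 30 °C. A 20 μL sample went to a 1 h, 37 °C DNA polymerase assay at pH 8 with activated salmon sperm DNA, 0.05 mM each dNTP ([³H]dTTP) and infected HeLa extract. (NH₄)₂SO₄ 0.1 M was present for the viral enzyme and omitted for the cellular polymerases. Read-out: TCA-precipitable radioactivity.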
# Human alphaherpesvirus 1 [15] = experiment: Efficacy was evaluated against Systemic HSV-1 infection in mice at a daily dose of 3.1 mg/kg administered orally; Total mice tested 10; type: ADME, organism-based; set-up: dose 3.1 mg/kg; details: mouse, in vivo, po; method in brief: as §2
# Human alphaherpesvirus 1 [16] = experiment: Efficacy was evaluated against Systemic HSV-1 infection in mice at a daily dose of 50 mg/kg administered orally; Total mice tested 10; type: organism-based; set-up: dose 50 mg/kg; details: mouse, in vivo, po; method in brief: as §2
# Human alphaherpesvirus 1 [17] = experiment: Efficacy was evaluated against Systemic HSV-1 infection in mice at a daily dose of 50 mg/kg administered orally.; type: ADME, organism-based; set-up: dose 50 mg/kg; details: mouse, in vivo, po; method in brief: as §2
# Human betaherpesvirus 5 [18] = experiment: In vitro anti viral activity tested against HCMV(AD169) virus on MRC-5 cell monolayers; NA=Not active at 25 ug/mL; type: functional, organism-based; details: MRC5; method in brief: as §3
# Human alphaherpesvirus 2 [19] = experiment: In vitro anti viral activity tested against HSV-2(Curtis) virus on Rabbit kidney cell cultures; 3-6; type: functional; details: Human alphaherpesvirus 2, kidney; read-out: ED50 (the source's name)
# Method in brief: as §4, with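 “Schooler or HSV-2 Curtis” for “Schooler”, “5. ED50 is the concentration preventing cytopathology in half of the infected cultures.” for “5.”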
# Human alphaherpesvirus 1 [20] = experiment: Efficacy was evaluated against Systemic HSV-1 infection in mice at a daily dose of 0.8 mg/kg administered subcutaneously; Tested mice 10; type: organism-based; set-up: dose 0.8 mg/kg, route subcutaneous; details: mouse, in vivo, sc
# Method in brief: (§5)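 ICR/Ha mice (10–20 g, mixed sex) were infected intraperitoneally with 50–100 LD50 of HSV-1 Schooler. Subcutaneous dosing of 0.1 mL twice daily for 4 days started immediately after infection. Groups were of about 10 mice. Survival was recorded daily for 15 days and reported as survivors/total and mean survival time (95% CI). Transformed survival times were compared with placebo-treated infected mice (p < 0.05).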
# Human alphaherpesvirus 1 [21] = experiment: Efficacy was evaluated against Systemic HSV-1 infection in mice at a daily dose of 0.8 mg/kg administered subcutaneously.; type: ADME, organism-based; set-up: dose 0.8 mg/kg, route subcutaneous; details: mouse, in vivo, sc; method in brief: as §5
# Human betaherpesvirus 5 [22] = experiment: In vitro anti viral activity tested against HCMV(AD169) virus on MRC-5 cell monolayers; 0.4-1.6; type: functional; details: Human betaherpesvirus 5, MRC5; read-out: ED50 (the source's name); method in brief: as §3
# Mus musculus = experiment: Efficacy was evaluated against Systemic HSV-1 infection in mice at a daily dose of 12.5 mg/kg administered subcutaneously.; type: ADME, organism-based; set-up: dose 12.5 mg/kg, route subcutaneous; details: in vivo, sc; method in brief: as §5
# Human alphaherpesvirus 1 [23] = experiment: Efficacy was evaluated against Systemic HSV-1 infection in mice at a daily dose of 3.1 mg/kg administered subcutaneously; Tested mice 10; type: ADME, organism-based; set-up: dose 3.1 mg/kg, route subcutaneous; details: mouse, in vivo, sc; method in brief: as §5
# Human alphaherpesvirus 1 [24] = experiment: Efficacy was evaluated against Systemic HSV-1 infection in mice at a daily dose of 12.5 mg/kg administered subcutaneously; Tested mice 10; type: organism-based; set-up: dose 12.5 mg/kg, route subcutaneous; details: mouse, in vivo, sc; method in brief: as §5
# Human alphaherpesvirus 1 [25] = experiment: Efficacy was evaluated against Systemic HSV-1 infection in mice at a daily dose of 3.1 mg/kg administered subcutaneously.; type: ADME, organism-based; set-up: dose 3.1 mg/kg, route subcutaneous; details: mouse, in vivo, sc; method in brief: as §5
# Human alphaherpesvirus 3 = experiment: In vitro anti viral activity tested against VZV(KMcC) virus on MRC-5 cell monolayers; 1-2; type: functional; details: Human alphaherpesvirus 3, MRC5; read-out: ED50 (the source's name)
smiles,measurement,setting,value
Nc1nc2c(ncn2COCCO)c(=O)[nH]1 [ACYCLOVIR],Mice with lesions,Human alphaherpesvirus 1 [1],6
same,Average survival,Human alphaherpesvirus 1 [2],7.6 days
same,EC50,Human betaherpesvirus 5 [3],20 µg/mL
same,Mice with lesions,Human alphaherpesvirus 1 [4],10
same,Average survival,Human alphaherpesvirus 1 [5],6.5 days
same,Average lesion score,Human alphaherpesvirus 1 [6],2.95
same,Mice with lesions,Human alphaherpesvirus 1 [7],8
same,Average lesion score,Human alphaherpesvirus 1 [8],3.75
same,EC50,Human alphaherpesvirus 1 [9],1 µg/mL
same,Inhibition,[10],34%
same,EC50,Human alphaherpesvirus 2 [11],1 µg/mL
same,Survivors,Human alphaherpesvirus 1 [12],1
same,Average lesion score,Human alphaherpesvirus 1 [13],1.45
same,Inhibition,Human alphaherpesvirus 1 [14],85%
same,Survivors,Human alphaherpesvirus 1 [15],0
same,Survivors,Human alphaherpesvirus 1 [16],2
same,Average survival,Human alphaherpesvirus 1 [17],8.7 days
"Nc1nc(O)c2ncn(COCC(O)CO)c2n1 (single isomer, unassigned; form 1)",ED50,Human betaherpesvirus 5 [18],inactive
Nc1nc2c(ncn2COC(CO)CO)c(=O)[nH]1 [GANCICLOVIR],EC50,Human alphaherpesvirus 2 [19],3 µg/mL
same,Survivors,Human alphaherpesvirus 1 [20],3
same,Average survival,Human alphaherpesvirus 1 [21],9.8 days
same,EC50,Human betaherpesvirus 5 [22],0.4 µg/mL
same,Average survival,Mus musculus,14.6 days
same,Survivors,Human alphaherpesvirus 1 [23],5
same,Survivors,Human alphaherpesvirus 1 [24],7
same,Average survival,Human alphaherpesvirus 1 [25],12.6 days
same,EC50,Human alphaherpesvirus 1 [9],1 µg/mL
same,Inhibition,[10],13%
same,Inhibition,Human alphaherpesvirus 1 [14],55%
same,EC50,Human alphaherpesvirus 3,1 µg/mL
